The structures appear in SMILES notation. pIC50: −log10 of the molar value.

Usually pIC50 stands for the IC50 on a negative log10 scale, so that one unit is a factor of ten.

In the experiment the target is T1, Nitric oxide synthase, inducible (Mus musculus, UniProt P29477).
T1 sequence (P29477 whole entry): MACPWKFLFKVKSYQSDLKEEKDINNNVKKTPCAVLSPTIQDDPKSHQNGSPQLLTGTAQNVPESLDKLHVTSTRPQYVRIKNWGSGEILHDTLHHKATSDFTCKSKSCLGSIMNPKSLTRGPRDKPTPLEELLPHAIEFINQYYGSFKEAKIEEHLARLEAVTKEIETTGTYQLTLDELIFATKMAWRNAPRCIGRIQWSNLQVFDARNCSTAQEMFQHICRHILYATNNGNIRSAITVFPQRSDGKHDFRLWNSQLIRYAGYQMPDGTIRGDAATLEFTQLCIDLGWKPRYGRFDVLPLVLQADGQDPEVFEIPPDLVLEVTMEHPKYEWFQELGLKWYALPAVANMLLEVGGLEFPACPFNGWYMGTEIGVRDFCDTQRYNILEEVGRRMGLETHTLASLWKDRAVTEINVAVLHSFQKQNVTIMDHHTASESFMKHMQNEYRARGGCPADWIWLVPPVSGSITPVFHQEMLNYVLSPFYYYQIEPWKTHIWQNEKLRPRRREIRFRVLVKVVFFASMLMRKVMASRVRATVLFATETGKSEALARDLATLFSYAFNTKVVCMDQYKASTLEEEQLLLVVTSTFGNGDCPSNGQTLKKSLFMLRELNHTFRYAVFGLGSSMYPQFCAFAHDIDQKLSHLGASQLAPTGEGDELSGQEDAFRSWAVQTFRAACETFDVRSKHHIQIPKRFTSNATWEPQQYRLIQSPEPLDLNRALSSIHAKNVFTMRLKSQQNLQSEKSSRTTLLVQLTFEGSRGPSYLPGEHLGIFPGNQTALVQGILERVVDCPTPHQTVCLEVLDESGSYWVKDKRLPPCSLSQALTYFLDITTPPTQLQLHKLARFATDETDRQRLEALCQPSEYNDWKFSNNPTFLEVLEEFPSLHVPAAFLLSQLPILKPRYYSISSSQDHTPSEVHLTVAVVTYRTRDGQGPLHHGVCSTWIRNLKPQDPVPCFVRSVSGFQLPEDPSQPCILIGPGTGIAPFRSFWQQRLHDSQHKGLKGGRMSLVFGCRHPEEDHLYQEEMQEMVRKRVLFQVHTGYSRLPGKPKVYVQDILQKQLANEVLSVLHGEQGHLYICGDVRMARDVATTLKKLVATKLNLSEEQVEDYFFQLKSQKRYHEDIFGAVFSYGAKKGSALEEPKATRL
Description: Inhibition of inducible NOS mediated nitric oxide production in LPS-activated Kunming mouse macrophages. The essentials:
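Peritoneal exudate cells from female Kunming mice (18–22 g), elicited 2 d earlier by ip 3% starch (1 mL). Cells (10^6/well) precultured 4 h at 37 °C in DMEM with 5% FCS, then washed to keep the adherent macrophages (>95% by Giemsa). Stimulated with LPS 10 µg/mL plus graded compound for 20 h. Nitrite/nitrate measured after nitrate reductase conversion, read colorimetrically. Inhibition % calculated, IC50 read graphically. L-NNA positive control.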
In turn, `N=C(NCCCCCC(=O)N[C@@H]1CN[C@H](C(=O)Nc2cc(Cl)cc(Cl)c2)C1)N[N+](=O)[O-]` showed a negative logarithm of the IC50 (pIC50) of 4.06. The value for `N=C(NCCCCCC(=O)N[C@@H]1CN[C@H](C(=O)NC2CCCCC2)C1)N[N+](=O)[O-]` was 5.13. As to `N=C(NCCCCCC(=O)N[C@@H]1CN[C@H](C(=O)Nc2ccccc2F)C1)N[N+](=O)[O-]`, the negative-log IC50 (pIC50) was 4.88. Compound `N=C(NCCCCCC(=O)N[C@@H]1CN[C@H](C(=O)Nc2ccc(F)cc2)C1)N[N+](=O)[O-]` had a pIC50 of 4.06.

`Cc1ccc(NC(=O)[C@@H]2C[C@H](NC(=O)CCCCCNC(=N)N[N+](=O)[O-])CN2)cc1Cl` showed a pIC50 of 5.60. The value for `N=C(NCCCCCC(=O)N[C@@H]1CN[C@H](C(=O)Nc2ccc(Cl)cc2)C1)N[N+](=O)[O-]` was 4.10; that for `N=C(NCCCCCC(=O)N[C@@H]1CN[C@H](C(=O)Nc2ccc(F)c(F)c2F)C1)N[N+](=O)[O-]` was 4.44; that for `N=C(NCCCCCC(=O)N[C@@H]1CN[C@H](C(=O)Nc2ccc(F)c(F)c2)C1)N[N+](=O)[O-]` was 5.57. As for `N=C(NCCCCCC(=O)N[C@@H]1CN[C@H](C(=O)Nc2ccccc2)C1)N[N+](=O)[O-]`, the figure is 5.63. `N=C(NCCCCCC(=O)N[C@@H]1CN[C@H](C(=O)Nc2cc(Cl)ccc2Cl)C1)N[N+](=O)[O-]` showed a negative-log IC50 (pIC50) of 3.98. As for `N=C(NCCCCCC(=O)N[C@@H]1CN[C@H](C(=O)Nc2cccc([N+](=O)[O-])c2)C1)N[N+](=O)[O-]`, the figure is 4.34; as for `N=C(NCCCCCC(=O)N[C@@H]1CN[C@H](C(=O)Nc2ccc([N+](=O)[O-])cc2)C1)N[N+](=O)[O-]`, 4.60. Compound `Cc1cccc(NC(=O)[C@@H]2C[C@H](NC(=O)CCCCCNC(=N)N[N+](=O)[O-])CN2)c1` showed a negative-log IC50 (pIC50) of 3.92. Regarding `Cc1ccccc1NC(=O)[C@@H]1C[C@H](NC(=O)CCCCCNC(=N)N[N+](=O)[O-])CN1`, the negative logarithm of the IC50 (pIC50) is 3.92.

In turn, `COc1ccc(NC(=O)[C@@H]2C[C@H](NC(=O)CCCCCNC(=N)N[N+](=O)[O-])CN2)cc1` gave a pIC50 of 4.57. As for `N=C(NCCCCCC(=O)N[C@@H]1CN[C@H](C(=O)Nc2ccc(Cl)cc2Cl)C1)N[N+](=O)[O-]`, the figure is 4.81; as for `N=C(NCCCCCC(=O)N[C@@H]1CN[C@H](C(=O)Nc2ccccc2Cl)C1)N[N+](=O)[O-]`, 3.97; as for `N=C(NCCCCCC(=O)N[C@@H]1CN[C@H](C(=O)Nc2ccc(F)cc2F)C1)N[N+](=O)[O-]`, 3.86.

`Cc1ccc(NC(=O)[C@@H]2C[C@H](NC(=O)CCCCCNC(=N)N[N+](=O)[O-])CN2)c(C)c1` showed a pIC50 of 3.92. As for `N=C(NCCCCCC(=O)N[C@@H]1CN[C@H](C(=O)NCc2ccccc2)C1)N[N+](=O)[O-]`, the pIC50 is 4.36.

Regarding `N=C(NCCCCCC(=O)N[C@@H]1CN[C@H](C(=O)Nc2ccc(Br)cc2)C1)N[N+](=O)[O-]`, the pIC50 was 4.13. In the case of `N=C(NCCCCCC(=O)N[C@@H]1CN[C@H](C(=O)Nc2cccc(Cl)c2)C1)N[N+](=O)[O-]`, the negative-log IC50 (pIC50) is 4.89.

Turning to `Cc1ccc(NC(=O)[C@@H]2C[C@H](NC(=O)CCCCCNC(=N)N[N+](=O)[O-])CN2)cc1`, the negative-log IC50 (pIC50) was 3.91.

For `N=C(NCCCCCC(=O)N[C@@H]1CN[C@H](C(=O)Nc2cc(F)cc(F)c2)C1)N[N+](=O)[O-]`, the negative logarithm of the IC50 (pIC50) is 4.93. For `CCOc1ccc(NC(=O)[C@@H]2C[C@H](NC(=O)CCCCCNC(=N)N[N+](=O)[O-])CN2)cc1`, the pIC50 was 3.79. The value for `N=C(NCCC[C@H](N)C(=O)O)N[N+](=O)[O-]` [NITROARGININE] was 4.83.

For the origin of these results see ChEMBL document CHEMBL1143872, “Design, synthesis, and preliminary evaluation of 4-(6-(3-nitroguanidino)hexanamido)pyrrolidine derivatives as potential iNOS inhibitors” (Bioorg Med Chem, 2008).
